Data as given in ChEMBL document CHEMBL2311384, “Probing the steric requirements of the γ-aminobutyric acid aminotransferase active site with fluorinated analogues of vigabatrin” (Bioorg Med Chem, 2013).
The source made the active and inactive calls. The rule behind the calls is not given here.

Experiments:
[1] = biological target: 4-aminobutyrate aminotransferase, mitochondrial (Sus scrofa) (UniProt P80147); assay: Activity at pig brain GABA-AT assessed as glutamate production at 3 mM preincubated for 20 mins relative to GABA
Summary of the method: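 GABA-AT purified from pig brain; substrate tested as turnover substrate in 100 mM potassium pyrophosphate pH 8.6 with α-ketoglutarate; glutamate formed detected by glutamate oxidase/horseradish peroxidase/Amplex Red fluorescence (ex 530, em 590 nm); scaled to glutamate standard curve (0–10 µM); highest rates, between 15 and 25 min, used.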

[2] = biological target: 4-aminobutyrate aminotransferase, mitochondrial (Sus scrofa) (UniProt P80147); assay: Reversible inhibition of pig brain GABA-AT using GABA as substrate at 23 mM
[3] = biological target: 4-aminobutyrate aminotransferase, mitochondrial (Sus scrofa) (UniProt P80147); assay: Time dependent inhibition of pig brain GABA-AT using GABA as substrate at 5 mM up to 150 mins
Summary of the method: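 Pig brain GABA-AT in 100 mM potassium phosphate pH 7.0 preincubated at 25 °C with β-mercaptoethanol, α-ketoglutarate and compound (5 mM final); aliquots taken at time points into assay solution (GABA, α-ketoglutarate, NADP+, pH 8.6) with excess SSADH; remaining activity from 340 nm NADPH absorbance rate.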

[4] = biological target: 4-aminobutyrate aminotransferase, mitochondrial (Sus scrofa, UniProt P80147); assay: Reversible inhibition of pig brain GABA-AT using GABA as substrate
Summary of the method: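 Pig brain GABA-AT, purified in-house, mixed with excess SSADH (from GABase), then inhibitor at several concentrations added in assay buffer: 87 mM potassium pyrophosphate pH 8.6, 6 mM GABA, 5 mM α-ketoglutarate, 1.25 mM NADP+, 3.3 mM β-mercaptoethanol. Rate read directly without preincubation as NADPH absorbance at 340 nm. IC50 from concentration-response fit; Ki via Cheng-Prusoff.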

Chain of 4-aminobutyrate aminotransferase, mitochondrial (Sus scrofa) (P80147 whole entry): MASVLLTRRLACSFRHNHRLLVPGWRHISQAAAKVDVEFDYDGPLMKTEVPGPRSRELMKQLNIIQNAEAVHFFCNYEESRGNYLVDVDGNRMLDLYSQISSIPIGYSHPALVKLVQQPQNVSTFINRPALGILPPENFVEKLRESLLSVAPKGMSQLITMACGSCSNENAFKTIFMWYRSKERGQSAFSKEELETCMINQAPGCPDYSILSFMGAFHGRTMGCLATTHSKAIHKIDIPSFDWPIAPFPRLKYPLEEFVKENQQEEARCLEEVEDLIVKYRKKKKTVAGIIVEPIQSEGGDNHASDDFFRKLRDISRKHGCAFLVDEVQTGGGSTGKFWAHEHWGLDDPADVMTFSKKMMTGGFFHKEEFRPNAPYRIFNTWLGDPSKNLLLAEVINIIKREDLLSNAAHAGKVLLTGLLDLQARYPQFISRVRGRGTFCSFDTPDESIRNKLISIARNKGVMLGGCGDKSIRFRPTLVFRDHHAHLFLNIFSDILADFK
Chain of 4-aminobutyrate aminotransferase, mitochondrial (P80147 whole entry): as above

| Ki [4] [µM] | Compound | Activity [1] [%] | inhibition [2] | inhibition [3] |
| --- | --- | --- | --- | --- |
|  | C[C@H](F)[C@@H](N)CCC(=O)O | 0.11 | inactive | inactive |
| 40 | N[C@@H]1C=C[C@H](C(=O)O)C1 |  |  |  |
|  | C[C@@H](F)[C@H](N)CCC(=O)O | 0.02 | inactive | inactive |
|  | C[C@@H](F)[C@@H](N)CCC(=O)O | 0.32 | inactive | inactive |
